Results: ChEMBL document CHEMBL3351715, “Methylenedioxy flavonoids: assessment of cytotoxic and anti-cancer potential in human leukemia cells” (Eur J Med Chem, 2014)
Activity calls are given as the source filed them. The rule behind the calls is not given here.

Legend:
[1] = Cytotoxicity against human U937 cells assessed as cell viability at 10 uM after 72 hrs by trypan blue staining assay; conditions: U-937, 72 h
Jurkat [2] = test: Cytotoxicity against human Jurkat cells assessed as cell viability at 10 uM after 72 hrs by trypan blue staining assay
[3] = Cytotoxicity against human U937 cells assessed as reduction in cell viability at 10 to 50 uM after 72 hrs by CellTiter-Glo luminescent cell viability assay; assay type: functional, U-937
Procedure, shortened: (§1)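 Leukemia cells in RPMI/10% FCS at 37 °C, 5% CO2 treated for 24, 48 or 72 h. Equal volume of CellTiter-Glo reagent added, 10 min in the dark at RT, ATP luminescence converted to viable cell number. Normalized to untreated control (%), etoposide as positive control; mean ± SD of three determinations; IC50 from concentration-response.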

[4] = Cytotoxicity against human U937 cells assessed as reduction in cell viability at 10 to 50 uM after 48 hrs by CellTiter-Glo luminescent cell viability assay; assay type: functional, U-937
Procedure, shortened: as §1

PBMC = test: Cytotoxicity against human PBMC assessed as reduction in cell viability at 10 to 50 after 24 to 72 hrs by CellTiter-Glo luminescent cell viability assay; assay type: cell-based
Procedure, shortened: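 PBMCs isolated from healthy donor buffy coats (blood diluted 1/3 in RPMI, Ficoll, 400 × g, 20 min), kept 24 h at 37 °C, 5% CO2, then treated 24–72 h. ATP read by CellTiter-Glo luminescence (10 min, dark, RT), normalized to untreated control (%); etoposide positive control; mean ± SD, n=3.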

Jurkat [5] = test: Cytotoxicity against human Jurkat cells assessed as reduction in cell viability after 24 to 72 hrs by CellTiter-Glo luminescent cell viability assay; assay type: functional, cell-based
Procedure, shortened: as §1

[6] = Cytotoxicity against human U937 cells assessed as inhibition of cell proliferation at 30 uM after 72 hrs by trypan blue staining assay; assay type: functional; conditions: U-937, 72 h
Procedure, shortened: (§2)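 Trypan blue exclusion count of Jurkat, U937 or K562 cells (RPMI, 10% FCS, 37 °C, 5% CO2, 10 days' culture after thawing) exposed to compound from DMSO stock; controls received equal DMSO. Proliferation expressed relative to control; mean ± SD of three determinations, Student's t-test with p<0.05 taken as significant.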

K562 [7] = test: Cytotoxicity against human K562 cells assessed as reduction in cell viability after 24 to 72 hrs by CellTiter-Glo luminescent cell viability assay; assay type: functional, cell-based
Procedure, shortened: as §1

K562 [8] = test: Cytotoxicity against human K562 cells assessed as inhibition of cell proliferation at 10 to 50 uM after 8 to 72 hrs by trypan blue staining assay; assay type: functional, cell-based
Procedure, shortened: as §2

Jurkat [9] = test: Cytotoxicity against human Jurkat cells assessed as inhibition of cell proliferation at 50 uM after 72 hrs by trypan blue staining assay; assay type: functional
Procedure, shortened: as §2

Jurkat [10] = test: Cytotoxicity against human Jurkat cells assessed as inhibition of cell proliferation after 72 hrs by trypan blue staining assay; assay type: functional, cell-based
Procedure, shortened: as §2

Jurkat [11] = test: Cytotoxicity against human Jurkat cells assessed as reduction in cell viability after 72 hrs by CellTiter-Glo luminescent cell viability assay; assay type: functional, cell-based
Procedure, shortened: as §1

K562 [12] = test: Cytotoxicity against human K562 cells assessed as inhibition of cell proliferation at 20 uM after 72 hrs by trypan blue staining assay; assay type: functional, cell-based
Procedure, shortened: as §2

K562 [13] = test: Cytotoxicity against human K562 cells assessed as reduction in cell viability after 72 hrs by CellTiter-Glo luminescent cell viability assay; assay type: functional, cell-based; conditions: K562, 72 h
Procedure, shortened: as §1

U-937 = test: Cytotoxicity against human U937 cells assessed as inhibition of cell viability at 20 uM after 72 hrs by trypan blue staining assay; assay type: functional, cell-based
Jurkat [14] = test: Induction of apoptosis in human Jurkat cells assessed as caspase-7 cleavage at 20 uM after 48 hrs Western blotting method; assay type: functional, cell-based
Procedure, shortened: (§3)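 Jurkat cells (10⁷ per sample) treated up to 48 h, lysed on ice in hypertonic detergent buffer with protease inhibitors, cleared at 15,000 × g, 15 min, 4 °C. Separated by 10% SDS-PAGE, transferred to nitrocellulose, probed with anti-caspase 3 or anti-caspase 7 (1/1000) and HRP secondary; β-actin loading control.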

[15] = Cytotoxicity against human U937 cells assessed as reduction in cell viability after 72 hrs by CellTiter-Glo luminescent cell viability assay; assay type: functional, cell-based; conditions: U-937, 72 h
Procedure, shortened: as §1

Jurkat [16] = test: Induction of apoptosis in human Jurkat cells assessed as caspase-3 cleavage at 20 uM after 48 hrs Western blotting method; assay type: functional, cell-based
Procedure, shortened: as §3

K562 [17] = test: Cytostatic effect against human K562 cells at >30 uM after 72 hrs by trypan blue staining assay; assay type: functional, cell-based
Procedure, shortened: as §2

COc1ccc(/C=C/C(=O)c2ccc3c(c2O)OCO3)cc1 gave a viability at 10 µM [1] of 80.9% and a viability at 10 µM (Jurkat [2]) of 80.6%.

In the case of COc1cc(/C=C/C(=O)c2ccc3c(c2O)OCO3)cc(OC)c1OC, the “inhibition (INH)” value [3] is reported as 20%, the “inhibition (INH)” value [4] is reported as 35% and the viability at 10 µM [1] is reported as 64.4%. For the same molecule, the Activity (PBMC) was “Non-toxic”, the inhibition (Jurkat [5]) was “Dose-dependent effect” and the viability at 10 µM (Jurkat [2]) was 56.1%. For the same molecule, the inhibition at 30 µM [6] was 41%, the inhibition (K562 [7]) was “inactive” and the inhibition (K562 [8]) was “inactive”. The inhibition at 50 µM (Jurkat [9]) was 70% and the inhibition (Jurkat [10]) was “Dose-dependent effect”.

With COc1ccc(C2CC(=O)c3ccc4c(c3O2)OCO4)cc1 (configuration not stated) the viability at 10 µM [1] was 81.7% and the viability at 10 µM (Jurkat [2]) was 88.2%.

With COc1ccccc1/C=C/C(=O)c1ccc2c(c1O)OCO2 the IC50 (Jurkat [11]) was 13.7 µM, the inhibition (K562 [12]) was “Active” and the IC50 (K562 [13]) was 42.3 µM. For the same molecule, the viability at 10 µM [1] was 55.4%, the Activity (PBMC) was “Non-toxic” and the viability at 10 µM (Jurkat [2]) was 59%. For the same molecule, the inhibition (U-937) was “Active”, the Activity (Jurkat [14]) was “Active” and the IC50 [15] was 11.4 µM. The Activity (Jurkat [16]) was “Active” and the Activity (K562 [17]) was “Active”.

With COc1ccc(-c2cc(=O)c3ccc4c(c3o2)OCO4)cc1OC the viability at 10 µM [1] was 82.5% and the viability at 10 µM (Jurkat [2]) was 87.9%.

COc1ccc(/C=C/C(=O)c2ccc3c(c2O)OCO3)cc1OC showed a viability at 10 µM [1] of 69.3% and a viability at 10 µM (Jurkat [2]) of 77.5%.

Work on COc1ccccc1C1CC(=O)c2ccc3c(c2O1)OCO3 (configuration not stated) yielded a viability at 10 µM [1] of 74% and a viability at 10 µM (Jurkat [2]) of 83.2%.

Work on COc1cc(C2CC(=O)c3ccc4c(c3O2)OCO4)cc(OC)c1OC (configuration not stated) yielded a viability at 10 µM [1] of 68.3% and a viability at 10 µM (Jurkat [2]) of 69.7%.

For COc1ccccc1-c1cc(=O)c2ccc3c(c2o1)OCO3, the viability at 10 µM [1] was 82.7% and the viability at 10 µM (Jurkat [2]) was 91.6%.

COc1ccc(-c2cc(=O)c3ccc4c(c3o2)OCO4)cc1 gave a viability at 10 µM [1] of 76.5% and a viability at 10 µM (Jurkat [2]) of 81.2%.

Work on COc1ccc(C2CC(=O)c3ccc4c(c3O2)OCO4)cc1OC (configuration not stated) yielded a viability at 10 µM [1] of 80.4% and a viability at 10 µM (Jurkat [2]) of 74.9%.

Work on COc1cc(-c2cc(=O)c3ccc4c(c3o2)OCO4)cc(OC)c1OC yielded a viability at 10 µM [1] of 90.5% and a viability at 10 µM (Jurkat [2]) of 76%.
